Rows were chosen to be rich in hits. Some 5.8% of all compounds tested hit in one or more screens of this group.
Pf Dd2 growth: inhibitors of Plasmodium falciparum Dd2 growth | P. falciparum Dd2 growth, SYBR Green, 72 h; stronger effect = lower value | activity change, % at 10 µM | 94,000 compounds, 2.3% hits; in the data active means activity change below about -80%
GASC1 inh: KDM4C (human) demethylase inhibition; Q9H3R0; inhibition, % at 12.5 µM; GST-KDM4C 2-372, H3K9me3 peptide, LANCE TR-FRET; 96,000 compounds, 0.15% hits; AID 720574;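 active means mean replicate inhibition above about 25%, with at least 55% of replicates also reaching it, limit read from the data, passing the limit was not always enough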
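System – N-terminal GST-fused human GASC-1 (KDM4C) fragment, residues 2-372 · Input – enzyme final amount 10 nM · Technique – LANCE TR-FRET, Eu antibody, ULight-streptavidin, EDTA, ex 340 nm, em 618/671 nm · Medium – HEPES buffer, pH 7.5, plus ascorbate · Incubation – enzyme reaction 30 min, then detection 60 min, both room temperature · Reagent – H3K9me3 peptide with Fe(II)/2OG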
T cruzi growth: blocks T. cruzi growth in NIH3T3 culture | 77,000 compounds, 5.9% hits | inhibition, % at 8.34 µM | AID 624255 | T. cruzi beta-gal in NIH3T3, GalScreen luminescence, 90 h;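 active means mean inhibition above about 93%, with at least 55% of replicates each passing it, limit read from the data, passing the limit was not always enough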
IDH1 R132H inh: blocks human IDH1 R132H reductase activity; AID 624101; 70,000 compounds, 0.18% hits; inhibition, % at 10 µM; diaphorase/resazurin fluorescence, 60 min; O75874; in the data active means inhibition above about 34%;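 further: 0% = DMSO and 100% = no enzyme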
Target sequence (O75874 whole entry R132H): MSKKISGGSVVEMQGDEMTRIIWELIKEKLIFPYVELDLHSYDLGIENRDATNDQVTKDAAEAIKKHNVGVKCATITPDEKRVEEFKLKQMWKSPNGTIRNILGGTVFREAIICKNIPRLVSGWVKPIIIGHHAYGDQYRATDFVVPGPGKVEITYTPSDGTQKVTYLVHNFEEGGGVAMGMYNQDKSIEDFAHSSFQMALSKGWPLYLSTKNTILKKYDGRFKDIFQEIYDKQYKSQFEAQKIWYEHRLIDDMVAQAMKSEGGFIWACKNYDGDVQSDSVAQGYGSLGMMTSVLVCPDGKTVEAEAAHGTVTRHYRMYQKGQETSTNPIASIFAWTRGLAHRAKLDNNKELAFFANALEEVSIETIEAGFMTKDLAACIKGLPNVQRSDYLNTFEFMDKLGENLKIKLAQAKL
Starred values were filed as active, the others as inactive; ? = inconclusive; / = no result given.

SMILES | Pf Dd2 growth | GASC1 inh | T cruzi growth | IDH1 R132H inh
C[C@@H]1CN([C@@H](C)CO)C(=O)c2cc(NC(=O)Nc3ccc(F)cc3)ccc2O[C@@H](C)CCCCO[C@@H]1CN(C)Cc1ccc2c(c1)OCO2 | -83* | -1 | 75 | /
C[C@@H]1CN([C@@H](C)CO)C(=O)c2cc(NC(=O)c3ccncc3)ccc2O[C@@H]1CN(C)Cc1ccc(Oc2ccccc2)cc1 | -13 | 0 | -22 | 0
CC(=O)N1[C@@H]2c3ccc(-c4ccccc4F)c(=O)n3C[C@H]1[C@H](CO)[C@H]2C(=O)N1CCOCC1 | -2 | -1 | 52 | /
COc1ccccc1C#Cc1ccc2c(c1)O[C@@H](CN(C)Cc1cccnc1)[C@H](C)CN([C@@H](C)CO)S2(=O)=O | -83* | -1 | / | /
N#C[C@@H]1N[C@H](CO)[C@@H]1c1ccc(C#CC2CCCC2)cc1 | 29 | 2 | 34 | /
CC(C)CC#Cc1ccc2c(c1)O[C@@H](CN(C)C(=O)NC(C)C)[C@H](C)CN([C@@H](C)CO)S2(=O)=O | -33 | 0 | 58 | 36*
CC(C)(C)c1cc(CNCCS(=O)(=O)O)c(O)c(C(C)(C)C)c1 | / | / | / | 1
O=C(C1CCCC1)N1CCCCN2[C@H](C1)[C@H](c1ccc(-c3cccc(F)c3)cc1)[C@@H]2CO | 23 | / | 88 | /
CO[C@H]1CN(C)C(=O)c2ccc(NS(=O)(=O)c3cn(C)cn3)cc2OC[C@H](C)N(CC2CC2)C[C@@H]1C | 7 | 0 | / | /
OC[C@@H]1[C@@H](c2ccc(-c3cccnc3)cc2)[C@H]2CN(CC3CC3)CCCCN12 | -49 | -1 | 44 | /
COc1ccc(S(=O)(=O)N(C)C[C@H]2Oc3c(NC(=O)Nc4ccc5c(c4)OCO5)cccc3C(=O)N([C@@H](C)CO)C[C@H]2C)cc1 | -86* | 0 | 1 | /
O=C(COc1ccccc1CO)Nc1ccccc1 | / | / | / | 0
N#C[C@@H]1[C@@H](c2ccccc2-c2ccccc2F)[C@H](CO)N1C(=O)C1CC1 | -88* | 1 | / | /
CCNC(=O)C[C@H]1CC[C@H]2[C@H](COc3ccc(NC(=O)Nc4cccc(Cl)c4)cc3C(=O)N2C)O1 | 4 | -1 | 14 | /
C[C@H](CO)N1C[C@H](C)[C@H](CN(C)Cc2ccc(F)cc2)Oc2cc(C#CCN(C)C)ccc2S1(=O)=O | -72 | 42* | 28 | 21
COc1ccc(S(=O)(=O)N(C)CC(=O)Nc2cccc(F)c2)cc1Cl | / | / | / | 0
C[C@@H]1CN([C@H](C)CO)C(=O)Cc2cc(NS(=O)(=O)c3ccc(Cl)cc3)ccc2O[C@@H]1CN(C)Cc1ccc(C(=O)Nc2ccccc2N)cc1 | -85* | 5 | / | 0
COc1ccc2c3c(n(C)c2c1)[C@H](CO)N(Cc1ccc2c(c1)OCO2)CC31CN(C(=O)c2ccc3c(c2)OCO3)C1 | -88* | -1 | / | /
CO[C@H]1CN(C)C(=O)c2ccc(NS(=O)(=O)c3cn(C)cn3)cc2OC[C@@H](C)NC[C@H]1C | 36 | 2 | / | /
COc1cccc(C#Cc2ccc([C@@H]3[C@H](C#N)N(C(=O)C4CCCC4)[C@H]3CO)cc2)c1 | -60 | -2 | / | /
Cc1ccc(S(=O)(=O)Nc2ccc3c(c2)C(=O)N([C@@H](C)CO)C[C@@H](C)[C@@H](CN(C)C(=O)Nc2ccc(C(F)(F)F)cc2)OCCCC[C@H](C)O3)cc1 | -82* | 1 | 87 | /
C[C@H](CO)N1C[C@H](C)[C@H](CN(C)C(=O)Cc2ccncc2)Oc2cc(C#CC3CCCCC3)ccc2S1(=O)=O | -86* | -2 | 86 | ?
C[C@@H]1CCCCO[C@@H](CN(C)C(=O)Nc2ccc(F)cc2)[C@@H](C)CN([C@@H](C)CO)C(=O)c2cc(NC(=O)Nc3ccc(C(F)(F)F)cc3)ccc2O1 | -88* | 0 | / | 1
COc1cccc(C#Cc2ccc([C@H]3[C@@H](CO)N(C(=O)C4CCC4)[C@H]3C#N)cc2)c1 | -86* | -3 | 87 | 0
C[C@H]1CCCCO[C@@H](CN(C)S(=O)(=O)c2ccc(Cl)cc2)[C@@H](C)CN([C@@H](C)CO)C(=O)c2cc(NS(=O)(=O)c3ccccc3)ccc2O1 | -83* | / | / | /
SMILES | Pf Dd2 growth | GASC1 inh | T cruzi growth | IDH1 R132H inh
COc1ccc(C#Cc2cccc(-c3nc(C(=O)Nc4ccc(-c5ccccc5)cc4)cc4c3[C@@H](CCO)N(S(=O)C(C)(C)C)C4)c2)cc1OC (stereo partly specified) | -89* | -2 | / | /
C[C@H]1CCCCO[C@H](CN(C)C(=O)Nc2cccc3ccccc23)[C@@H](C)CN([C@@H](C)CO)C(=O)c2cc(NC(=O)CCCN(C)C)ccc2O1 | -74 | 3 | 35 | -2
CC(=O)N(C)C[C@@H]1Oc2cc(Br)ccc2S(=O)(=O)N([C@@H](C)CO)C[C@@H]1C | -2 | 42* | 11 | 19
C[C@@H]1CCCCO[C@@H](CN(C)Cc2ccc3c(c2)OCO3)[C@@H](C)CN([C@H](C)CO)C(=O)c2cc(NC(=O)Nc3cccc4ccccc34)ccc2O1 | 31 | -2 | 93 | /
CC(C)CC#Cc1cnc2c(c1)C(=O)N([C@@H](C)CO)C[C@H](C)[C@H](CN(C)C(=O)c1ccc3c(c1)OCO3)O2 | -19 | 1 | 22 | -6
C[C@H]1CN([C@@H](C)CO)C(=O)c2cc(-c3ccc(C#N)cc3)cnc2O[C@@H]1CN(C)C(=O)Nc1ccccc1 | -13 | -1 | 39 | -1
C[C@@H]1CN([C@@H](C)CO)C(=O)c2cccc(NC(=O)CCCCCC(=O)Nc3ccccc3N)c2O[C@@H]1CN(C)S(=O)(=O)c1cccs1 | -92* | -1 | / | 0
C[C@@H]1CN([C@@H](C)CO)C(=O)c2cc(NC(=O)c3ccccc3)ccc2O[C@@H](C)CCCCO[C@H]1CN(C)C(=O)CCCN(C)C | 2 | -2 | 47 | -1
C[C@H](CO)N1C[C@H](C)[C@@H](CN(C)Cc2ccccn2)Oc2cc(C#CCN(C)C)ccc2S1(=O)=O | -28 | 1 | ? | -1
COc1ccccc1C#Cc1ccc([C@H]2[C@@H](C#N)N(C(=O)C3CCC3)[C@H]2CO)cc1 | -90* | -1 | 94 | /
C[C@H](CO)N1C[C@H](C)[C@H](CN(C)S(=O)(=O)c2ccccc2)Oc2ccc(NC(=O)Cc3cn(C)c4ccccc34)cc2C1=O | -93* | / | 71 | /
COc1ccc(S(=O)(=O)N(C)C[C@@H]2OCCCC[C@H](C)Oc3ccc(NS(=O)(=O)c4ccc(Cl)cc4)cc3C(=O)N([C@H](C)CO)C[C@@H]2C)cc1 | -89* | -1 | / | 2
C[C@@H]1CCCCO[C@@H](CN(C)C(=O)Nc2ccc(F)cc2)[C@H](C)CN([C@H](C)CO)C(=O)c2cc(NS(=O)(=O)c3cccs3)ccc2O1 | -86* | 0 | 83 | 9
CCCC#Cc1cnc2c(c1)C(=O)N([C@H](C)CO)C[C@@H](C)[C@@H](CN(C)C(=O)C1CC1)O2 | -12 | 1 | 41 | -2
C[C@@H]1CN([C@@H](C)CO)C(=O)c2c(c3ccccc3n2C)-c2ccccc2CO[C@@H]1CN(C)C(=O)N[C@H](C)c1ccccc1 | -22 | -1 | 36 | 0
COc1cccc(-c2ccc3c(c2)O[C@@H](CN(C)Cc2ccncc2)[C@@H](C)CN([C@H](C)CO)S3(=O)=O)c1 | -1 | 42* | / | 5

Screening data deposited in PubChem BioAssay by Broad Institute.
